Measured values reported in ChEMBL document CHEMBL1212778, “Small-molecule inhibitors target Escherichia coli amyloid biogenesis and biofilm formation” (2009).
The source made the active and inactive calls. No cut-off for these calls is given here.

What was measured:
Escherichia coli [1] = test: Inhibition of CsgG biogenesis in Escherichia coli K-12 at 2.5 mM after […] by polyacrylamide gel-shift assay; type: functional, organism-based
In short: (§1)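 MC4100 was grown 48 h at 26 °C on YESCA agar containing compound at 0.1, 1.0 or 2.5 mM final, with a DMSO carrier control (3.6% v/v). Cells were resuspended in PBS to OD600 0.5 and curli were dissociated with HFIP or formic acid. CsgA, CsgB, CsgF and CsgG were detected by SDS-PAGE immunoblot with curli-specific antibodies. MC4100Δcsg served as negative control.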

Escherichia coli [2] = test: Inhibition of CsgF biogenesis in Escherichia coli K-12 at 2.5 mM after […] by polyacrylamide gel-shift assay; type: functional, organism-based; in short: as §1
Escherichia coli [3] = test: Inhibition of curli protein biogenesis in uropathogenic Escherichia coli UTI89 assessed as complete inhibition of biofilm formation in PVC wells at 50 to 400 uM after 48 hrs in YESCA broth medium by crystal violet staining; type: functional, organism-based
In short: (§2)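 UTI89 was grown 48 h in YESCA broth in PVC microtiter wells with compound. Wells were rinsed, stained with crystal violet and quantified. Percent inhibition is relative to no-compound controls included on each plate. Data are four experiments, with bars as s.d.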

Escherichia coli [4] = test: Inhibition of curli protein biogenesis in uropathogenic Escherichia coli UTI89 at 60 to 250 uM after 48 hrs by electron microscopy; type: functional, organism-based
In short: (§3)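 UTI89 was inoculated from an overnight LB culture into YESCA broth containing compound and shaken at 100 rpm, 28 °C, for 48 h. Cells were pelleted, resuspended in PBS and normalized to OD600 0.5. Curli were dissolved with formic acid and analysed by curli-antibody immunoblot. Samples prepared the same way were also imaged by high-resolution EM.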

Escherichia coli [5] = test: Inhibition of type 1 pili biogenesis in uropathogenic Escherichia coli UTI89 at 500 uM after 48 hrs in YESCA broth medium by congo red staining-based confocal microscopy; type: functional, organism-based; conditions: in the assay text read “curli-dependent pellicle formation” for “type 1 pili biogenesis”
In short: (§4)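 Pellicle formation was scored visually in a 24-well plate assay. UTI89 was grown in Congo red-containing YESCA broth at 30 °C, with pellicles judged about 48 h after inoculation. DMSO carrier served as control.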

Escherichia coli [6] = test: Antibacterial activity against Escherichia coli UTI89 at 400 uM after 24 hrs by spectrophotometry; type: functional, organism-based
Escherichia coli [7] = test: Inhibition of type 1 pili biogenesis in uropathogenic Escherichia coli UTI89 assessed as complete inhibition of biofilm formation in PVC wells at 50 uM after 48 hrs in LB broth medium by crystal violet staining; type: functional; conditions: UTI89, 48 h
In short: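 UTI89 was grown 48 h in LB broth in PVC microtiter wells with compound; biofilm here is type 1 pili-dependent. Wells were rinsed and stained with crystal violet. Percent inhibition is relative to no-compound controls on each plate, from four experiments.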

[8] = target: Major curlin subunit (Escherichia coli (strain K12)) (UniProt P28307); test: Inhibition of CsgA polymerization in Escherichia coli K-12 at 25 uM after 24 hrs by thioflavin-T amyloid polymerization assay
Chain of Major curlin subunit (Escherichia coli (strain K12)) (P28307 whole entry): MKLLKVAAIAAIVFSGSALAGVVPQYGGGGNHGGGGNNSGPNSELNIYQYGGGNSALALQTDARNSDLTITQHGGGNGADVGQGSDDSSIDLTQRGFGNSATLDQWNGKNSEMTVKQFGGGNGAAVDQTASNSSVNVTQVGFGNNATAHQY
In short: (§5)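 Freshly purified, soluble, unstructured C-terminal His6-CsgA (25 μM) was incubated with 25 μM ThT with or without compound. Fluorescence (excitation 438 nm, emission 495 nm) was followed over time at 60-min intervals. Soluble CsgA was confirmed by SDS-PAGE and anti-CsgA western blot, since polymerized CsgA is SDS-insoluble.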

Escherichia coli [9] = test: Inhibition of type 1 pili biogenesis in uropathogenic Escherichia coli UTI89 at 5 to 15 uM after 48 hrs by congo red staining-based confocal microscopy; type: functional, organism-based
Escherichia coli [10] = test: Inhibition of curli protein biogenesis in uropathogenic Escherichia coli UTI89 assessed as inhibition of biofilm formation in PVC wells at 50 uM after 48 hrs in YESCA broth medium by crystal violet staining; type: functional; conditions: UTI89, 48 h; in short: as §2
Escherichia coli [11] = test: Antibacterial activity against uropathogenic Escherichia coli UTI89 infected in C3H/HeN mouse assessed as reduction bacterial load in bladder at 250 uM after 6 hrs post-infection by punctate violet staining relative to control; type: functional, Urinary bladder
In short: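 UTI89 was grown under type 1 pili-inducing conditions with or without 250 μM compound, then resuspended in PBS to OD600 0.5. 50 μl (1–2 × 10^7 CFU) was instilled transurethrally into 7–8-week-old female C3H/HeN mice. At 6 hpi, bladders were homogenized and plated for CFU (16 h, 37 °C), or fixed and LacZ-stained to count IBCs. Two-tailed Mann-Whitney test.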

Escherichia coli [12] = test: Inhibition of curli protein biogenesis in Escherichia coli K-12 at 1 mM after […] by polyacrylamide gel-shift assay; type: functional, organism-based; in short: as §1
Escherichia coli [13] = test: Inhibition of type 1 pili biogenesis in uropathogenic Escherichia coli UTI89 at 5 to 15 uM after 48 hrs by SYTO83 staining-based confocal microscopy; type: functional, organism-based
[14] = target: Major curlin subunit (Escherichia coli (strain K12)) (UniProt P28307); test: Inhibition of CsgA polymerization in Escherichia coli K-12 at 10 uM after 24 hrs by thioflavin-T amyloid polymerization assay; in short: as §5
[15] = target: Major curlin subunit (Escherichia coli (strain K12)) (UniProt P28307); test: Inhibition of CsgA polymerization in Escherichia coli K-12 at 125 uM after 24 hrs by thioflavin-T amyloid polymerization assay; in short: as §5
Escherichia coli [16] = test: Inhibition of type 1 pili biogenesis in uropathogenic Escherichia coli UTI89 at 5 to 15 uM after 48 hrs by calcofluor staining-based confocal microscopy; type: functional, organism-based
Escherichia coli [17] = test: Inhibition of curli protein biogenesis in uropathogenic Escherichia coli UTI89 assessed as inhibition of biofilm formation in PVC wells at 100 uM after 48 hrs in YESCA broth medium by crystal violet staining; type: functional; conditions: UTI89, 48 h; in short: as §2
Escherichia coli [18] = test: Inhibition of curli protein biogenesis in uropathogenic Escherichia coli UTI89 at 60 to 250 uM after 48 hrs in YESCA broth medium by polyacrylamide gel-shift assay
Escherichia coli [19] = test: Inhibition of curli protein biogenesis in uropathogenic Escherichia coli UTI89 at 60 to 250 uM after 48 hrs in YESCA broth medium by polyacrylamide gel-shift assay; type: functional, organism-based; in short: as §3
Escherichia coli [20] = test: Inhibition of […] in uropathogenic Escherichia coli UTI89 at 5 uM after 48 hrs in YESCA broth medium by congo red staining-based […]; type: functional, organism-based; in short: as §4
Escherichia coli [21] = test: Inhibition of curli protein biogenesis in uropathogenic Escherichia coli UTI89 assessed as complete inhibition of biofilm formation in PVC wells at 400 uM after 48 hrs in YESCA broth medium by crystal violet staining; type: functional, organism-based; in short: as §2
Escherichia coli [22] = test: Inhibition of curli protein biogenesis in Escherichia coli K-12 at 2.5 mM […] by polyacrylamide gel-shift assay; type: functional, organism-based; in short: as §1
Escherichia coli [23] = test: Inhibition of curli protein biogenesis in uropathogenic Escherichia coli UTI89 assessed as complete inhibition of biofilm formation in PVC wells at 200 uM after 48 hrs in YESCA broth medium by crystal violet staining; type: functional, organism-based; in short: as §2
Escherichia coli [24] = test: Inhibition of type 1 pili biogenesis in uropathogenic Escherichia coli UTI89 at 25 uM after 48 hrs in YESCA broth medium by […]; type: functional, organism-based; in short: as §4

Row | Structure (SMILES) | inhibition (Escherichia coli [1]) | inhibition (Escherichia coli [2]) | inhibition (Escherichia coli [4]) | Activity (Escherichia coli [6]) | inhibition at 50 µM (Escherichia coli [7]) | inhibition [8] | inhibition (Escherichia coli [9]) | inhibition (Escherichia coli [13]) | inhibition [15] | inhibition (Escherichia coli [16]) | inhibition at 100 µM (Escherichia coli [17]) | inhibition (Escherichia coli [18]) | inhibition (Escherichia coli [19]) | inhibition (Escherichia coli [20]) | inhibition (Escherichia coli [21]) | inhibition (Escherichia coli [22]) | inhibition (Escherichia coli [23]) | also measured
1 | O=C(O)[C@@H]1CSc2c(C3CC3)c(Cc3cccc4ccccc34)cc(=O)n21 | inactive | inactive | inactive | inactive | 38% |  |  |  |  |  |  |  |  |  |  |  |  | inhibition (Escherichia coli [3]): inactive; inhibition (Escherichia coli [5]): inactive
2 | O=C(O)[C@@H]1CSc2c(-c3cccc(C(F)(F)F)c3)c(Cc3cccc4ccccc34)cc(=O)n21 | inactive | inactive | Active | inactive | 99% | Active | Active | Active | Active | Active | 90% | Active | Active | Active |  |  |  | inhibition at 50 µM (Escherichia coli [10]): 50%; fold change (FC) (Escherichia coli [11]): 10; inhibition (Escherichia coli [12]): Active; inhibition [14]: Active
3 | O=C(O)[C@@H]1CSc2c(-c3ccc(Br)cc3)c(Cc3cccc4ccccc34)cc(=O)n21 | inactive | inactive | Active | inactive |  |  |  |  |  |  | 50% | Active | Active | inactive | Active | inactive | Active | 
4 | O=C(O)[C@@H]1CSc2c(-c3ccc(F)c(F)c3)c(Cc3ccc4ccccc4c3)cc(=O)n21 | inactive | inactive | Active | inactive | 92% | Active | Active | Active | Active | Active | 50% | Active | Active |  | Active | Active | Active | inhibition (Escherichia coli [24]): Active
